Converted amounts (≈) assume the structure as drawn.
Tested on: Mycobacterium tuberculosis
Assay: Antitubercular activity against Mycobacterium tuberculosis H37Rv ATCC 27294 after 7 days by resazurin dye based assay
Assay type: functional
Details: H37Rv ATCC 27294, 168 h
Summary of the method: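 Resazurin microtiter MIC in 7H9 with 10% ADC. Two-fold dilutions from 1 mg/mL DMSO stocks span 25.0–0.05, 10.0–0.02 or 0.02–0.0004 µg/mL, with 2.5% DMSO final. Inoculum is bead-declumped culture grown in 7H9/10% OADC/0.05% Tween 80, diluted to OD600 0.006. Plates run 7 days at 37 °C, then 0.01% resazurin for 48 h. MIC is the lowest concentration preventing the blue-to-pink change. Three independent tests.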

Structure (SMILES)	MIC [µM]
O=C(CSc1nc2ccccc2c(=O)[nH]1)Nc1ccccc1	> 32.1
C[C@H]1CC[C@H](NC(=O)CSc2nc3ccccc3[nH]2)CC1	16.5 (≈ 5.01 µg/mL)
O=C(CSc1nc2ccccc2[nH]1)NCC1CCCCC1	82.4 (≈ 25 µg/mL)
CCCCCc1ccc(NC(=O)CSc2nc3ccccc3[nH]2)cc1	> 70.7
C[C@@H](NC(=O)CSc1nc2ccccc2c(=O)[nH]1)C1CCCCC1	> 28.9
COc1ccccc1NC(=O)CSc1nc2ccccc2[nH]1	> 31.9
CCCCCc1ccc(NC(=O)CSc2nc3ccccc3c(=O)[nH]2)cc1	26.2 (≈ 10 µg/mL)
CN(C(=O)CSc1nc2ccccc2c(=O)[nH]1)C1CCCCC1	> 75.4
CCCc1ccc(NC(=O)CSc2nc3ccccc3c(=O)[nH]2)cc1	> 28.3
COc1ccc(NC(=O)CSc2nc3ccccc3c(=O)[nH]2)cc1	> 29.3
NNC(=O)c1ccncc1 [ISONIAZID]	2.9 (≈ 0.398 µg/mL)
C[C@H](NC(=O)CSc1nc2ccccc2[nH]1)C1CCCCC1	> 31.5
O=C(CSc1nc2ccccc2c(=O)[nH]1)Nc1ccc(Cl)cc1	28.9 (≈ 9.99 µg/mL)
O=C(CSc1nc2ccccc2c(=O)[nH]1)N[C@H]1CCc2ccccc2C1	> 27.4
O=C(CSc1nc2ccccc2c(=O)[nH]1)NC1CCCC1	2.07 (≈ 0.628 µg/mL)
O=C(CSc1nc(O)c2ccccc2n1)Nc1ccc([N+](=O)[O-])cc1	> 28.1
O=C(CSc1nc2ccccc2c(=O)[nH]1)Nc1ccc(F)cc1	> 30.4

Structure (SMILES)	MIC [µM]
O=C(CSc1nc2ccccc2c(=O)[nH]1)Nc1ccc(I)cc1	> 22.9
O=C(CSc1nc2ccccc2[nH]1)NCc1ccccc1	> 33.6
CC1CCC(NC(=O)CSc2nc3ccccc3[nH]2)CC1 (stereo not drawn)	41.2 (≈ 12.5 µg/mL)
O=C(CSc1nc2ccccc2[nH]1)Nc1ccc2c(c1)CCC2	> 29.6
O=C(CSc1nc2ccccc2[nH]1)Nc1ccc2ccccc2c1	> 75
CCCCCCCc1ccc(NC(=O)CSc2nc3ccccc3[nH]2)cc1	> 65.5
O=C(CSc1nc(O)c2ccccc2n1)N1CCCCC1	> 33
O=C(CSc1nc2ccccc2[nH]1)NC1CCCCC1	> 31.3
CC1CCCCC1NC(=O)CSc1nc2ccccc2[nH]1 (stereo not drawn)	> 33
C[C@H](NC(=O)CSc1nc2ccccc2c(=O)[nH]1)C1CCCCC1	> 28.9
O=C(CSc1nc2ccccc2c(=O)[nH]1)NCc1ccccc1	4.8 (≈ 1.56 µg/mL)
O=C(CSc1nc2ccccc2c(=O)[nH]1)Nc1ccc2ccccc2c1	> 27.7
CC1CCCC(NC(=O)CSc2nc3ccccc3[nH]2)C1 (stereo not drawn)	> 33
O=C(CSc1nc2ccccc2c(=O)[nH]1)N[C@@H]1CCc2ccccc2C1	17.1 (≈ 6.25 µg/mL)
Cc1ccc(NC(=O)CSc2nc3ccccc3c(=O)[nH]2)cc1	> 30.7
O=C(CSc1nc(O)c2ccccc2n1)Nc1ccc(Br)cc1	> 25.6

Source: ChEMBL document CHEMBL4152290, “1H-Benzo[d]imidazoles and 3,4-dihydroquinazolin-4-ones: Design, synthesis and antitubercular activity” (Eur J Med Chem, 2018)
